Source: PubChem
HCV core dimer = inhibitors of HCV core protein dimerization, primary screen, biochemical, TR-FRET, high-throughput. TR-FRET GST/Flag-core106 dimerization, 1536-well. 0.33% of 300,000 active. AID 1899, 2009. inhibition, % at 5 µM;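 active = inhibition above the mean of all tested compounds plus 3 SD, set per screening campaign, cut at about 45% in these data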
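Material: Tagged HCV core106 pair (GST and Flag) | Amount: GST-core106 13.5 nM, Flag-core106 17 nM | Medium: KF-containing HEPES buffer, pH 7.45, DTT, CHAPS, BSA | Reagent: Eu donor and XL665 acceptor anti-tag antibodies | Schedule: 4 h at 22.5 °C | Technique: Time-resolved FRET, ex 340 nm, em 617 and 671 nm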
rCAG RNA binder = binders of r(CAG) RNA repeats, primary screen, biochemical, fluorescence; r(CAG) RNA repeat, TO-PRO-1 dye displacement fluorescence; inhibition, % at 3 µM; 1.3% of 370,000 active;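 active = inhibition above the plate cutoff, the mean of all test compounds on that plate plus 3 SD, cut at about 35% in these data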;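 also: 0% = DMSO alone and 100% = 100 µM mitoxantrone as full dye displacement; higher means more dye released from RNA so lower well fluorescence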
TAAR1 ag = human TAAR1 agonists, primary screen, Fluo-8 calcium fluorescence, CHO RD-HGA16 cells | AID 624467, 2012 | activation, % at 3 µM | Trace amine-associated receptor 1 (Homo sapiens), Q96RJ0 | 0.99% of 360,000 active | vehicle wells 0%, saturating PEA agonist 100%;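 active = activation above the mean activation of all test compounds in the run plus 3 SD, cut at about 38% in these data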
Target sequence (Q96RJ0 whole entry, looked up): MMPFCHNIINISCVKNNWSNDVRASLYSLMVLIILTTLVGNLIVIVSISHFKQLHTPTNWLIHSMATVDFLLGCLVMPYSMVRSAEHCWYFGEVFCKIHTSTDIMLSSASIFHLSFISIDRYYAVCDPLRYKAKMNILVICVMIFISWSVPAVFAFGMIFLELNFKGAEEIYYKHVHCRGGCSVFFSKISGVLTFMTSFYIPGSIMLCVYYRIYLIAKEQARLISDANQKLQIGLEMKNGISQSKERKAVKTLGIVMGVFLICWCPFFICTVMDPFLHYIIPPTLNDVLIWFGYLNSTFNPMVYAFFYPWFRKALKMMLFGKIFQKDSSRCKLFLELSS
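Assay system – CHO-derived RD-HGA16 cells with stable Gα16 and human TAAR1 · Compound dosing – one-point dosing at 3 µM (nominal) · Incubation – 17-24 h seeding, 75 min 37 °C dye, 30 min RT · Measured by – kinetic Fluo-8 calcium fluorescence · Control set – DMSO vehicle as 0%, PEA at EC100 as 100% · Repeats – single well for each compound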
TAAR1 antag = human TAAR1 antagonists, primary screen, Fluo-8 calcium fluorescence, CHO RD-HGA16 cells; antagonist; Trace amine-associated receptor 1 (Homo sapiens), Q96RJ0; AID 624466, 2012; inhibition, % at 3 µM; 1.5% of 360,000 active;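 active = inhibition above a per-plate cutoff, the mean inhibition of test compounds on that plate plus 3 SD, cut at about 49% in these data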;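 also: 0% = DMSO plus EC80 beta-PEA response and 100% = DMSO alone without agonist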
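Test system: RD-HGA16 CHO cells with stable hTAAR1 and Gα16 / Probe or stimulus: EC80 β-phenethylamine stimulus / Times: seeding 17-24 h prior, 75-min 37 °C, 30-min RT dye loading / Detection: Fluo-8 calcium-sensitive fluorescence / Read-out basis: % inhibition scaled between DMSO and EC80 PEA controls / Repeats: singlicate, one well per test compound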
HCV NS3 hel inh = inhibitors of HCV NS3 helicase, primary screen, biochemical, Cy5 molecular beacon fluorescence; Hepatitis C virus NS3 helicase; NS3 helicase DNA unwinding; inhibition, % at 10.9 µM; 0.56% of 290,000 active; AID 1800, 2009;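 active = inhibition above the mean of all tested compounds plus 3 SD, set per campaign, cut at about 35% in these data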;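 also: 0% = DMSO wells and 100% = thioflavine S control wells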
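Control set: DMSO versus 110 µM thioflavine S; Material: NS3 helicase fragment of HCV; Measured by: Cy5 fluorescence at 0 and 60 min, beacon hairpin quenching; Read-out basis: percent inhibition from t60/t0 fluorescence ratio; Times: reaction time 60 min, 25 °C; Repeats: single replicate; Compound dosing: single dose, 10.9 µM nominal final, DMSO 0.8% final.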
rCAG binder conf = small molecules binding CAG repeat RNA – biochemical, fluorescence, confirmation; r(CAG) RNA repeat, TO-PRO-1 dye displacement fluorescence; inhibition, % at 3 µM; 70% of 4,300 active; shares compounds with rCAG RNA binder;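 active = inhibition above a per-plate cutoff, the mean inhibition of sample wells plus 3 SD, cut at about 35% in these data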;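 also: loss of TO-PRO-1 fluorescence as compound displaces dye from 1x1 AA loop RNA; 0% = DMSO only wells and 100% = 100 µM mitoxantrone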
dCAG dye counter = displacement of TO-PRO-1 from CAG DNA duplex, counter-screen for rCAG RNA repeat binder project, biochemical, fluorescence, TO-PRO-1 dye, d(CAG) DNA oligo | inhibition, % at 3 µM | shares compounds with rCAG RNA binder | 94% of 4,300 active | d(CAG) DNA oligo TO-PRO-1 dye displacement;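 active = inhibition above its plate's cutoff, the mean test-well inhibition plus 3 SD, cut at about 4.8% in these data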;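 also: 0% = DNA dye mix with DMSO and 100% = 100 µM mitoxantrone; hits displace the dye from DNA and so lower well fluorescence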
Active calls of the source: *; . = no result given. Rows were chosen to be rich in hits. Some 3.7% of all compounds tested hit in one or more screens of this group.

SMILES	HCV core dimer	rCAG RNA binder	TAAR1 ag	TAAR1 antag	HCV NS3 hel inh	rCAG binder conf	dCAG dye counter
Cc1ccc(S(=O)(=O)Nc2ccccc2C(=O)Nc2ccc(S(=O)(=O)Nc3nccc(C)n3)cc2)cc1	7	59*	0	1	1	55*	24*
O=C(NCCc1ccccc1)C1CCN(c2ncccn2)CC1	-2	-10	7	-22	8	.	.
COC(=O)c1sc(N2C(=O)C(O)=C(C(=O)c3ccc(C)o3)C2c2cccs2)nc1C (stereo not drawn)	-17	48*	-2	-76	10	48*	17*
Cc1c(C(=O)NCC2COc3ccccc3O2)oc2ccc(S(=O)(=O)N3CC(C)CC(C)C3)cc12 (stereo not drawn)	12	6	12	-10	-2	.	.
CCOC(=O)N1CCC(c2cc(=O)n3[nH]c(C)c(-c4ccc(F)cc4)c3n2)CC1	0	31	-1	4	6	.	.
COC(=O)c1sc2ncn(CC(=O)NCCc3ccc(OC)c(OC)c3)c(=O)c2c1C	-37	6	0	-9	2	.	.
CCOc1cccc(NC(=O)CSc2sc3c(O)cc(=O)[nH]c3c2C#N)c1	-3	39*	0	4	4	23	9.4*
O=S(=O)(Nc1nc2ccccc2nc1N1CCN(c2ccccn2)CC1)c1ccc(Cl)cc1	.	54*	3	18	-1	64*	31*
O=C1NN(c2ccccc2)C(=O)/C1=C\c1ccc(-c2cc([N+](=O)[O-])ccc2O)o1	.	36*	5	-9	21	44*	19*
O=C(c1cccnc1Cl)N1CCC(Oc2cccnc2)CC1	.	0	.	.	.	.	.
O=C1C=C(N2CCN(c3ccccn3)CC2)C(=O)c2c(O)ccc(O)c21	.	5	10	15	.	.	.
CCCSc1nc(O)c(C(c2ccc(OC)c(O)c2)c2c(O)nc(SCCC)n(C)c2=O)c(=O)n1C	-3	46*	1	0	10	40*	13*
CCCCNC(=O)C1CCCN1C(=O)Nc1ccc2c(c1)OCO2 (stereo not drawn)	.	2	.	.	.	.	.
CCOC(=O)c1sc(NC(=O)Nc2ccc(F)cc2)nc1C	-2	47*	10	62*	-11	34	23*
COc1cc(NC(=O)CSc2ncnc3sc4c(c23)CCCC4)c(C(=O)O)cc1OC	10	67*	2	-15	-25	53*	17*
C/C(=N/NC(=O)c1sc(NS(=O)(=O)c2ccccc2)nc1C)c1sc(N)nc1C	-7	79*	0	6	-22	10	3
C[C@H](O)[C@@H]1C(=O)N2CCc3c([nH]c4c(-c5ccccc5)cccc34)[C@@H]2C[C@@H]1N(C)C(=O)Nc1cccc2ccccc12	.	9	5	27	.	.	.
CCOC(=O)C1(Cc2ccccc2)CCN(Cc2ccccc2[N+](=O)[O-])CC1	.	2	.	.	.	.	.
O=C(Nc1ccccc1)Nc1nc2ncccn2c1-c1ccc(F)c(F)c1	.	3	.	.	.	.	.
COc1ccc(-c2cc(C(=O)N3CCN(c4ccccc4F)CC3)c3ccccc3n2)c(OC)c1	12	5	7	33	-35	.	.
N#Cc1ccc(/C=C2\CC3(OC(=O)c4cccc(F)c4)CCCN2C3)cc1 (stereo not drawn)	.	-2	.	.	.	.	.
COc1cccc(C=Nc2ccc(N3CCOCC3)cc2)c1O	4	-1	0	6	14	.	.
O=C(N[C@@H](Cc1cccnc1)C(=O)N1CCC[C@H]1C(=O)NCCc1ccccc1Cl)c1ccco1	.	2	30	12	.	.	.
COc1ccc(S[C@]2(C(=O)N(C)C)CC(=O)N(C(=O)C3CC3)[C@@H]2c2ccc(OC)cc2)cc1	.	3	.	.	.	.	.
CCO[C@@H]1OC(C(=O)N2CCN(Cc3ccccc3)CC2)=C[C@H](c2ccc(C(F)(F)F)cc2)[C@H]1CCCO	-12	-8	6	34	-15	.	.
SMILES	HCV core dimer	rCAG RNA binder	TAAR1 ag	TAAR1 antag	HCV NS3 hel inh	rCAG binder conf	dCAG dye counter
CC(=O)Oc1cc(C)c(Cl)c2c(OC(C)=O)cc(C(C)=O)c(O)c12	.	40*	2	-3	.	21	6.8*
CN(C)CC(=O)N[C@@H]1C[C@@H]2O[C@@H](CO)CC[C@@H]2O[C@@H]1CCc1ccc(C2=CCCCC2)cc1	.	-2	.	.	.	.	.
O=c1oc2ccccc2c(Nc2cccc3ccccc23)c1[N+](=O)[O-]	9	42*	-2	6	-2	45*	12*
O=C(O)C(Cc1ccccc1)N1C(=O)/C(=C/c2cccs2)SC1=S (stereo not drawn)	.	67*	10	11	4	49*	18*
Cc1ccc(C)c(S(=O)(=O)Nc2ccccc2C(=O)Nc2ccc(S(=O)(=O)Nc3ncccn3)cc2)c1	3	77*	12	-12	-47	51*	18*
COc1ccc(-c2nn(-c3ccccc3)cc2C(=O)Nc2cccc(C(=O)O)c2)cc1[N+](=O)[O-]	17	71*	0	-10	6	61*	24*
S=c1[nH]nc(COc2ccccc2)n1/N=C/c1ccc(Br)s1	-3	44*	0	0	8	33	8.1*
Cc1ccccc1Cn1c(C)c(C(=O)NCc2cccc(Cl)c2)sc1=O	.	2	7	14	.	.	.
N#Cc1c(-c2ccccc2)nc(SCc2cccc(Cl)c2)[nH]c1=O	16	82*	9	0	6	76*	43*
COc1ccc(-c2cc(=O)oc3cc(OC(C)C(=O)NC(Cc4c[nH]c5ccc(O)cc45)C(=O)O)ccc23)cc1 (stereo not drawn)	-10	44*	0	2	14	43*	13*
O=C1C(=Cc2cn(-c3ccccc3)nc2-c2ccc(OCc3ccccc3)cc2)SC(=S)N1CCS(=O)(=O)O	.	59*	10	-7	.	72*	49*
O=C(N/N=C/c1c(O)n(Cc2ccco2)c(=O)[nH]c1=O)c1ccccc1	-2	50*	1	-25	22	30	11*
Cc1cc(C)cc(OC[C@@H](O)CN2CCC(C(O)(c3ccccc3)c3ccccc3)CC2)c1	.	0	.	.	.	.	.
Cc1cc(NS(=O)(=O)c2ccc(NC(=O)/C=C/c3cccc(Cl)c3)cc2)no1	14	61*	0	-38	-11	49*	17*
C=CCOc1ccc(/C=C2\C(=N)N3N=C(S(=O)(=O)CC)SC3=NC2=O)cc1OC	-3	36*	5	-18	8	82*	42*
CCOC(=O)[C@]12CCCC3=C1N(CCC3)C(=O)[C@@H](CC(=O)NCC1CCCCC1)C2	.	-3	.	.	.	.	.
C=CCN1C(=O)[C@@H](CC(=O)N2CCC(c3ccccc3)CC2)[C@]2(C(=O)OCC)CCCCC/C=C/12	.	2	.	.	.	.	.
